From ChEMBL document CHEMBL1932958, “Analogs of pentamidine as potential anti-Pneumocystis chemotherapeutics” (Eur J Med Chem, 2012)
pIC50: −log10 of the molar value.

Tests used:
Pneumocystis carinii = experiment: Antipneumocystis activity against Pneumocystis carinii assessed as reduction of ATP level after 72 hrs by bioluminescent assay; format: functional, organism-based
How it was run: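 P. carinii from corticosteroid-immunosuppressed male CD rat lungs (methylprednisolone 20 mg/kg weekly, inoculated intratracheally or intranasally), cryopreserved, thawed at 37°C, 5 × 10^7 nuclei/ml in RPMI-1640 with 20% calf serum; 5% CO2, 37 °C. Screened at 100 µg/ml; titrated if ATP fell ≥50%. ATPlite luciferin-luciferase luminescence at 72 h; triplicate wells, 3 assays, two batches; IC50 by linear regression of % ATP decrease vs log concentration.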

A549 = experiment: Cytotoxicity against human A549 cells; format: cell-based
[1] = Cytotoxicity against rat L2 cells; format: cell-based

Structure (SMILES) | pIC50 (Pneumocystis carinii) | IC50 (A549) | IC50 [1]
COc1cc(C(=N)N)cc(OC)c1OCCN(C)CCOc1c(OC)cc(C(=N)N)cc1OC.Cl.Cl | 5.20 | > 100 µg/mL | > 100 µg/mL
COc1cc(C(=N)N)ccc1OCCOCCOc1ccc(C(=N)N)cc1OC.Cl.Cl | 5.38 | > 100 µg/mL | > 100 µg/mL
COc1cc(C(=N)N)cc(OC)c1OCCOCCOc1c(OC)cc(C(=N)N)cc1OC.Cl.Cl | 4.89 | > 100 µg/mL | > 100 µg/mL
COc1cc(C(=N)N)cc(OC)c1OCCN(CCOc1c(OC)cc(C(=N)N)cc1OC)S(=O)(=O)c1ccccc1.Cl.Cl | 5.36 | > 100 µg/mL | > 100 µg/mL
COc1cc(C(=N)N)ccc1OCCN(CCOc1ccc(C(=N)N)cc1OC)S(=O)(=O)c1ccc(NC(C)=O)cc1.Cl.Cl | 5.43 | > 100 µg/mL | > 100 µg/mL
COc1cc(C(=N)N)cc(OC)c1OCCN(CCOc1c(OC)cc(C(=N)N)cc1OC)S(=O)(=O)c1ccc(N)cc1.Cl.Cl | 5.38 | > 100 µg/mL | > 100 µg/mL
Cl.Cl.N=C(N)c1ccc(C(=O)NCCCCNC(=O)c2ccc(C(=N)N)cc2)cc1 | 5.45 | > 100 µg/mL | > 100 µg/mL
Cl.Cl.N=C(N)c1ccc(C(=O)NCCCCCNC(=O)c2ccc(C(=N)N)cc2)cc1 | 4.84 | > 100 µg/mL | > 100 µg/mL
Cl.Cl.N=C(N)c1ccc(C(=O)NCCCCCCNC(=O)c2ccc(C(=N)N)cc2)cc1 | 5.04 | > 100 µg/mL | > 100 µg/mL

Compounds with a higher pIC50 (Pneumocystis carinii), results first:

pIC50 (Pneumocystis carinii) | Structure (SMILES) | IC50 (A549) | IC50 [1]
5.76 | CN(CCOc1ccc(C(=N)N)cc1)CCOc1ccc(C(=N)N)cc1.Cl.Cl | > 100 µg/mL | > 100 µg/mL
5.47 | COc1cc(C(=N)N)ccc1OCCN(C)CCOc1ccc(C(=N)N)cc1OC.Cl.Cl | > 100 µg/mL | > 100 µg/mL
5.70 | CN(CCCCCN(C)c1ccc(C(=N)N)cc1)c1ccc(C(=N)N)cc1.Cl.Cl | > 100 µg/mL | 47.1 µg/mL
5.95 | Cl.Cl.N=C(N)c1ccc(NCCOCCNc2ccc(C(=N)N)cc2)cc1 | > 100 µg/mL | 36.9 µg/mL
5.67 | Cl.Cl.N=C(N)c1ccc(OCCOCCOc2ccc(C(=N)N)cc2)cc1 | > 100 µg/mL | > 100 µg/mL
5.52 | COc1cc(C(=N)N)cc(OC)c1OCCCCCOc1c(OC)cc(C(=N)N)cc1OC.Cl.Cl | > 100 µg/mL | 17.8 µg/mL
5.93 | Cl.Cl.N=C(N)c1ccc(OCCSCCOc2ccc(C(=N)N)cc2)cc1 | > 100 µg/mL | > 100 µg/mL
5.88 | Cl.Cl.N=C(N)c1ccc(OCCN(CCOc2ccc(C(=N)N)cc2)S(=O)(=O)c2ccccc2)cc1 | > 100 µg/mL | > 100 µg/mL
5.58 | COc1cc(C(=N)N)ccc1OCCN(CCOc1ccc(C(=N)N)cc1OC)S(=O)(=O)c1ccccc1.Cl.Cl | > 100 µg/mL | > 100 µg/mL
5.52 | Cl.Cl.N=C(N)c1ccc(C(=O)NCCCNC(=O)c2ccc(C(=N)N)cc2)cc1 | > 100 µg/mL | > 100 µg/mL
